We go through 1 compound from article PMC3268193 (British Journal of Pharmacology, 2012).

The target in assay [1] is Dictyostelium P2X receptors. Conditions: read-out: EC50 for ATP; ref Ludlow et al., 2009; cited from earlier work.
The target in assay [2] is T1, P2X1 Cys2(1-6) chimera (Homo sapiens, UniProt P51575, A118P/A137L/A141G/A151Y/D154G/DEL120-123/E128S/F152Y/G124S/G131D/I144L/I161V/INS125RVHNAT/INS150P/K127L/K136E/K138D/K140L/K148R/N153Q/P134A/Q142N/R139M/S130A/T133V/T155P/V156S).
T1 sequence (P51575 with tags, fused parts or gaps A118P/DEL120-123/G124S/INS125RVHNAT/K127L/E128S/S130A/G131D/T133V/P134A/K136E/A137L/K138D/R139M/K140L/A141G/Q142N/I144L/K148R/INS150P/A151Y/F152Y/N153Q/D154G/T155P/V156S/I161V): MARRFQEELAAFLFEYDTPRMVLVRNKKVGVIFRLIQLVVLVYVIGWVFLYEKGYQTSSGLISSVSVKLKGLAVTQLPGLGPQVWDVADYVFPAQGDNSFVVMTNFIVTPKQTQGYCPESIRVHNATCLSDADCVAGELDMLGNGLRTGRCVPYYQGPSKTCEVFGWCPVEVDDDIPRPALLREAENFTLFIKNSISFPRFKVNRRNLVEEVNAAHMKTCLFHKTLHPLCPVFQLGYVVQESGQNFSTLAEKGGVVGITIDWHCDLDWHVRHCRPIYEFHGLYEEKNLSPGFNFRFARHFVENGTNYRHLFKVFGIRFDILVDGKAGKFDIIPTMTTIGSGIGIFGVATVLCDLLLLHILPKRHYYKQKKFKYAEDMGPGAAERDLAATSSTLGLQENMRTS
As to the kind of experiment: Two-electrode voltage clamp, chimera P2X1 Cys2. The format is cell-based. Conditions: P2X1 Cys2(1-6).

Assay [3] addresses T2, human P2X1 receptor WT (Homo sapiens, UniProt P51575).
T2 sequence (P51575 1-399): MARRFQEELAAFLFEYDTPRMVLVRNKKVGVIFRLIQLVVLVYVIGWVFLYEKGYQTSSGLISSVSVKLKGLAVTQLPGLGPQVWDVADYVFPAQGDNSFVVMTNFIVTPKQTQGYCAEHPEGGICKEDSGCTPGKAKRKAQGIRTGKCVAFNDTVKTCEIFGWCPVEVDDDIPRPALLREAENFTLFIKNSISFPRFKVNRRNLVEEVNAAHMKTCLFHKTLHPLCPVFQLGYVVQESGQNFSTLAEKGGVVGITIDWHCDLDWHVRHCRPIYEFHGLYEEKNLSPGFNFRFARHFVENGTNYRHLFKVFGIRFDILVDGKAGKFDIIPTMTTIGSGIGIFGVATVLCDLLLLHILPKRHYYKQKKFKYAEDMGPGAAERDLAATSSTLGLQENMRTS
The experiment in a line: Two-electrode voltage clamp, WT P2X1 receptor in Xenopus oocytes. The format is cell-based.

In assay [4] the test system is P2X1 Del mutant receptor. As to the kind of experiment: Two-electrode voltage clamp, deletion mutant P2X1 Del. The format is cell-based, human. Particulars: ATP 100 µM, up to 10 mM. The method in brief: (§1)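 Human P2X1 deletion-mutant cRNA made by T7 in vitro transcription and injected into stage V Xenopus laevis oocytes. Oocytes kept at 18°C in ND96 (pH 7.5, with gentamicin) and recorded 2–6 days later. Two-electrode voltage clamp at −60 mV, with 1.8 mM BaCl2 replacing CaCl2 in the bath.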

The target in assay [5] is T3, human P2X2 receptor WT (Homo sapiens, UniProt Q9UBL9).
T3 sequence (Q9UBL9 1-471): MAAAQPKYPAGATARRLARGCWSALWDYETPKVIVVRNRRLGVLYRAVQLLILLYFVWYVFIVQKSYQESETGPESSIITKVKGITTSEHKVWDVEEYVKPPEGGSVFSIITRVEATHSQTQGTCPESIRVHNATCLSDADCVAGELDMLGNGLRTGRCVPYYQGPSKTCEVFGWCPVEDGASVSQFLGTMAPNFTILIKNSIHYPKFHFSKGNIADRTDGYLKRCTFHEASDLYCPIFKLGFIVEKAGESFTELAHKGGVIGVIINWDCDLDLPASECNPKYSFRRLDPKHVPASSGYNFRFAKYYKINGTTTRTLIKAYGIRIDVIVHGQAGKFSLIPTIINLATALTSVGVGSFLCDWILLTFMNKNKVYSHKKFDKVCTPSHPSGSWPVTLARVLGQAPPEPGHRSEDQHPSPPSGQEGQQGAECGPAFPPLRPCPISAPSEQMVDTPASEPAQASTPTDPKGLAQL
As to the kind of experiment: Two-electrode voltage clamp, WT P2X2 receptor in Xenopus oocytes. The format is cell-based. Conditions: P2X2 WT.

The target in assay [6] is T4, DelD P2X1 receptor (Homo sapiens, UniProt P51575, D154F/DEL118-152/DEL160-165/K157P/V156D).
T4 sequence (P51575 with tags, fused parts or gaps DEL118-152/D154F/V156D/K157P/DEL160-165): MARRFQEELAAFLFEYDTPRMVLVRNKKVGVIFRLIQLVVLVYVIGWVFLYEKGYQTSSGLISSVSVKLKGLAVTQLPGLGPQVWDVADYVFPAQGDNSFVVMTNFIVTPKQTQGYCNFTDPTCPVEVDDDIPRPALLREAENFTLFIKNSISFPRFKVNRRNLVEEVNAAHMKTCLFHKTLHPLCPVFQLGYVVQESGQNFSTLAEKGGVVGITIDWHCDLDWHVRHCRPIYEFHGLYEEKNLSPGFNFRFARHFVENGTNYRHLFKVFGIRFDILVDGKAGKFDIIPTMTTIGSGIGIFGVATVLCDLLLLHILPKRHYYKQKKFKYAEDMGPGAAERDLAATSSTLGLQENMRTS
As to the kind of experiment: Two-electrode voltage clamp, deletion mutant DelD P2X1. The format is cell-based. Conditions: ATP up to 10 mM. In short, it runs like this: as §1

In assay [7] the target is T5, P2X2 receptor mutant D136K (Homo sapiens, UniProt Q9UBL9, D148K).
T5 sequence (Q9UBL9 1-471 D148K): T3 sequence (Q9UBL9 1-471) with D148K
As to the kind of experiment: Two-electrode voltage clamp, P2X2 mutant D136K. Conditions: read-out: ATP EC50. The format is cell-based.

Changes are numbered by the printed parent chain. “Also recorded” adds a separate entry of the source.

On to `Nc1ncnc2c1ncn2[C@@H]1O[C@H](COP(=O)(O)OP(=O)(O)OP(=O)(O)O)[C@@H](O)[C@H]1O` [ATP], for which the EC50 was 100 to 500 µM in assay [1]; about 3 µM in assay [2] (read-out: ATP EC50); about 0.75 µM in assay [3] (read-out: ATP EC50, P2X1 WT); about 10 µM in assay [5] (read-out: ATP EC50); 3.87 µM in assay [7]. The “Decay Time” value is reported as 1305 ± 176 ms in assay [2] (100% to 50% decay) and 495 ± 45 ms in assay [3] (P2X1 WT, 100% to 50% decay of current). In addition, the “Peak amplitude of inward current” value in assay [3] (WT P2X1, ATP 100 µM, n = 12) is reported as −9188 ± 590 nA. For the same compound, the figures for the ATP-evoked current entry in assay [4] and in assay [6] were “barely detectable inward currents; also recorded: ineffective” and “little or no response”, respectively. Further, in assay [5] (100 µM ATP, 3 s application), the Decay of current result was “no decay at end of 3 s pulse”.
